Reference: ChEMBL document CHEMBL1152839, “2-[2-Substituted-3-(3,4-dichlorobenzylamino)propylamino]-1H-quinolin-4-ones as Staphylococcus aureus methionyl-tRNA synthetase inhibitors” (Eur J Med Chem, 2009)
In brackets after ≈: the same amount, converted by molar mass.

Columns and labels:
[1] = Inhibition of Staphylococcus aureus methionyl-tRNA synthetase assessed as decrease in [35S]methionyl-tRNA generation
Staphylococcus aureus [2] = experiment: Antibacterial activity against Staphylococcus aureus ATCC 25923 after 16 hrs at 36 degC by microdilution method; format: functional; conditions: ATCC 25923, 16 h
Method in brief: (§1)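 Broth microdilution in Mueller-Hinton broth, following NCCLS/CLSI. Stock solutions were serially diluted 2-fold to the final test concentrations. The MIC was the lowest concentration that prevented visible growth after incubation at 36 °C. Mupirocin and amoxicillin were reference antibiotics run by the same method.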

Staphylococcus aureus [3] = experiment: Antibacterial activity against Staphylococcus aureus ATCC 6538P after 16 hrs at 36 degC by microdilution method; format: functional; method in brief: as §1
Staphylococcus aureus [4] = experiment: Antibacterial activity against Staphylococcus aureus ATCC 10537 after 16 hrs at 36 degC by microdilution method; format: functional; conditions: ATCC 10537, 16 h; method in brief: as §1
Staphylococcus aureus [5] = experiment: Antibacterial activity against Staphylococcus aureus GIORGIO after 16 hrs at 36 degC by microdilution method; format: functional; method in brief: as §1
Staphylococcus aureus [6] = experiment: Antibacterial activity against Staphylococcus aureus Smith after 16 hrs at 36 degC by microdilution method; format: functional; method in brief: as §1
Staphylococcus aureus [7] = experiment: Antibacterial activity against Staphylococcus aureus SP-N2 after 16 hrs at 36 degC by microdilution method; format: functional
Method in brief: (§2)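 Broth microdilution per CLSI in Mueller-Hinton broth for staphylococci. Stock solutions were diluted in a 2-fold serial series to final test concentrations. The MIC was read as the lowest concentration that prevented visible bacterial growth after incubation at 36 °C. Mupirocin and amoxicillin were run by the same method as references.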

[8] = test system: Staphylococcus epidermidis; experiment: Antibacterial activity against Staphylococcus epidermidis ATCC 12228 after 16 hrs at 36 degC by microdilution method; format: functional; conditions: ATCC 12228, 16 h; method in brief: as §1
Staphylococcus aureus [9] = experiment: Antibacterial activity against methicillin-resistant Staphylococcus aureus KS2007-6 after 16 hrs at 36 degC by microdilution method; format: functional; method in brief: as §2
Enterococcus faecium = experiment: Antibacterial activity against Enterococcus faecium ATCC 10541 after 16 hrs at 36 degC by microdilution method; format: functional; conditions: ATCC 10541, 16 h
Method in brief: (§3)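 Broth microdilution in Brain Heart Infusion broth, following NCCLS/CLSI. Test compounds were serially diluted 2-fold from stock. The MIC was the lowest concentration with no visible bacterial growth after incubation at 36 °C. Mupirocin and amoxicillin were tested the same way as references.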

Enterococcus faecalis [10] = experiment: Antibacterial activity against Enterococcus faecalis ATCC 19433 after 16 hrs at 36 degC by microdilution method; format: functional; conditions: ATCC 19433, 16 h; method in brief: as §3
Enterococcus faecalis [11] = experiment: Antibacterial activity against Enterococcus faecalis ATCC 29212 after 16 hrs at 36 degC by microdilution method; format: functional; conditions: ATCC 29212, 16 h; method in brief: as §3

`NC(CNCc1ccc(Cl)c(Cl)c1)CNc1cc(=O)c2ccccc2[nH]1` (stereo unspecified) showed an IC50 [1] of 0.137 µM, an MIC (Staphylococcus aureus [2]) of 64 µg/mL (≈ 164 µM) and an MIC (Staphylococcus aureus [3]) of 64 µg/mL (≈ 164 µM). It also gave an MIC (Staphylococcus aureus [4]) of 64 µg/mL (≈ 164 µM), an MIC (Staphylococcus aureus [5]) of 64 µg/mL (≈ 164 µM) and an MIC (Staphylococcus aureus [6]) of 64 µg/mL (≈ 164 µM). The MIC (Staphylococcus aureus [7]) was 64 µg/mL (≈ 164 µM), the MIC [8] was 32 µg/mL (≈ 81.8 µM) and the MIC (Staphylococcus aureus [9]) was 64 µg/mL (≈ 164 µM). It also gave an MIC (Enterococcus faecium) of 16 µg/mL (≈ 40.9 µM), an MIC (Enterococcus faecalis [10]) of 64 µg/mL (≈ 164 µM) and an MIC (Enterococcus faecalis [11]) of 64 µg/mL (≈ 164 µM).

`O=c1cc(NCC(CNCc2ccc(Cl)c(Cl)c2)OCc2ccccc2)[nH]c2ccccc12` (stereo unspecified) showed an IC50 [1] of 0.0247 µM, an MIC (Staphylococcus aureus [2]) of 4 µg/mL (≈ 8.29 µM) and an MIC (Staphylococcus aureus [3]) of 4 µg/mL (≈ 8.29 µM). The MIC (Staphylococcus aureus [4]) was 4 µg/mL (≈ 8.29 µM), the MIC (Staphylococcus aureus [5]) was 4 µg/mL (≈ 8.29 µM) and the MIC (Staphylococcus aureus [6]) was 4 µg/mL (≈ 8.29 µM). For the same compound, the MIC (Staphylococcus aureus [7]) was 4 µg/mL (≈ 8.29 µM), the MIC [8] was 2 µg/mL (≈ 4.15 µM) and the MIC (Staphylococcus aureus [9]) was 2 µg/mL (≈ 4.15 µM). For the same compound, the MIC (Enterococcus faecium) was 0.5 µg/mL (≈ 1.04 µM), the MIC (Enterococcus faecalis [10]) was 2 µg/mL (≈ 4.15 µM) and the MIC (Enterococcus faecalis [11]) was 2 µg/mL (≈ 4.15 µM).

`C/C(=C\C(=O)OCCCCCCCCC(=O)O)C[C@@H]1OC[C@H](C[C@@H]2O[C@H]2[C@@H](C)[C@H](C)O)[C@@H](O)[C@H]1O` [MUPIROCIN] gave an MIC (Staphylococcus aureus [2]) of 0.25 µg/mL (≈ 0.499 µM), an MIC (Staphylococcus aureus [3]) of 0.5 µg/mL (≈ 0.999 µM) and an MIC (Staphylococcus aureus [4]) of 0.25 µg/mL (≈ 0.499 µM). The MIC (Staphylococcus aureus [5]) was 0.25 µg/mL (≈ 0.499 µM), the MIC (Staphylococcus aureus [6]) was 0.25 µg/mL (≈ 0.499 µM) and the MIC (Staphylococcus aureus [7]) was over 64 µg/mL. For the same compound, the MIC [8] was 2 µg/mL (≈ 3.99 µM), the MIC (Enterococcus faecium) was 1 µg/mL (≈ 2 µM) and the MIC (Enterococcus faecalis [10]) was 1 µg/mL (≈ 2 µM). It also gave an MIC (Enterococcus faecalis [11]) of 2 µg/mL (≈ 3.99 µM).

In the case of `CCOC(CNCc1ccc(Cl)c(Cl)c1)CNc1cc(=O)c2ccccc2[nH]1` (stereo unspecified), the IC50 [1] is reported as 0.0303 µM, the MIC (Staphylococcus aureus [2]) is reported as 16 µg/mL (≈ 38.1 µM) and the MIC (Staphylococcus aureus [3]) is reported as 8 µg/mL (≈ 19 µM). It also gave an MIC (Staphylococcus aureus [4]) of 16 µg/mL (≈ 38.1 µM), an MIC (Staphylococcus aureus [5]) of 16 µg/mL (≈ 38.1 µM) and an MIC (Staphylococcus aureus [6]) of 16 µg/mL (≈ 38.1 µM). The MIC (Staphylococcus aureus [7]) was 16 µg/mL (≈ 38.1 µM), the MIC [8] was 8 µg/mL (≈ 19 µM) and the MIC (Staphylococcus aureus [9]) was 8 µg/mL (≈ 19 µM). The MIC (Enterococcus faecium) was 1 µg/mL (≈ 2.38 µM), the MIC (Enterococcus faecalis [10]) was 4 µg/mL (≈ 9.52 µM) and the MIC (Enterococcus faecalis [11]) was 4 µg/mL (≈ 9.52 µM).

`CN(C)C(CNc1cc(=O)c2ccccc2[nH]1)CN(Cc1ccc(Cl)c(Cl)c1)Cc1ccc(Cl)c(Cl)c1` (stereo unspecified) gave an IC50 [1] of 0.131 µM, an MIC (Staphylococcus aureus [2]) of over 64 µg/mL and an MIC (Staphylococcus aureus [3]) of over 64 µg/mL. The MIC (Staphylococcus aureus [4]) was over 64 µg/mL, the MIC (Staphylococcus aureus [5]) was over 64 µg/mL and the MIC (Staphylococcus aureus [6]) was over 64 µg/mL. For the same compound, the MIC (Staphylococcus aureus [7]) was over 64 µg/mL, the MIC [8] was over 64 µg/mL and the MIC (Enterococcus faecium) was over 64 µg/mL. It also gave an MIC (Enterococcus faecalis [10]) of over 64 µg/mL and an MIC (Enterococcus faecalis [11]) of over 64 µg/mL.

`O=C(OC(CNCc1ccc(Cl)c(Cl)c1)CNc1cc(=O)c2ccccc2[nH]1)c1ccccc1` (stereo unspecified) showed an IC50 [1] of 0.0694 µM, an MIC (Staphylococcus aureus [2]) of 64 µg/mL (≈ 129 µM) and an MIC (Staphylococcus aureus [3]) of 32 µg/mL (≈ 64.5 µM). The MIC (Staphylococcus aureus [4]) was 64 µg/mL (≈ 129 µM), the MIC (Staphylococcus aureus [5]) was 32 µg/mL (≈ 64.5 µM) and the MIC (Staphylococcus aureus [6]) was 32 µg/mL (≈ 64.5 µM). For the same compound, the MIC (Staphylococcus aureus [7]) was 32 µg/mL (≈ 64.5 µM), the MIC [8] was 16 µg/mL (≈ 32.2 µM) and the MIC (Staphylococcus aureus [9]) was 32 µg/mL (≈ 64.5 µM). It also gave an MIC (Enterococcus faecium) of 8 µg/mL (≈ 16.1 µM), an MIC (Enterococcus faecalis [10]) of 16 µg/mL (≈ 32.2 µM) and an MIC (Enterococcus faecalis [11]) of 16 µg/mL (≈ 32.2 µM).

With `O=c1cc(NCCCNCc2ccc(Cl)c(Cl)c2)[nH]c2ccccc12` the IC50 [1] was 0.0034 µM, the MIC (Staphylococcus aureus [2]) was 16 µg/mL (≈ 42.5 µM) and the MIC (Staphylococcus aureus [3]) was 4 µg/mL (≈ 10.6 µM). For the same compound, the MIC (Staphylococcus aureus [4]) was 16 µg/mL (≈ 42.5 µM), the MIC (Staphylococcus aureus [5]) was 32 µg/mL (≈ 85 µM) and the MIC (Staphylococcus aureus [6]) was 16 µg/mL (≈ 42.5 µM). For the same compound, the MIC (Staphylococcus aureus [7]) was 8 µg/mL (≈ 21.3 µM), the MIC [8] was 8 µg/mL (≈ 21.3 µM) and the MIC (Staphylococcus aureus [9]) was 8 µg/mL (≈ 21.3 µM). For the same compound, the MIC (Enterococcus faecium) was 0.5 µg/mL (≈ 1.33 µM), the MIC (Enterococcus faecalis [10]) was 2 µg/mL (≈ 5.32 µM) and the MIC (Enterococcus faecalis [11]) was 2 µg/mL (≈ 5.32 µM).
